# Experimental data from ChEMBL document CHEMBL1255334.
# Calls of active or inactive are those of the source. The rule behind the calls is not given here.
# Key:
# Type in all cases: functional, organism-based
# [1] = system: Mycobacterium tuberculosis; test: Antibacterial activity against Mycobacterium tuberculosis containing PZase Leu(172)>Pro mutant assessed as at 100 mg/liter
# Outline: (§1)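 Clinical M. tuberculosis isolates first grown on Löwenstein-Jensen medium 3 to 4 weeks at 37°C. Radiometric BACTEC 460 test in acidified PZA test medium. Inoculum: ~McFarland 1 suspension grown in 12B medium until growth index (GI) >300. Paired vials per strain: drug-free control and PZA 100 mg/liter. Read when control GI reached 200. Resistant if PZA-vial GI >11% of control GI, susceptible if <9%.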
# [2] = system: Mycobacterium tuberculosis; test: Antibacterial activity against Mycobacterium tuberculosis containing PZase Ser(65)>Ser mutant assessed as at 100 mg/liter; outline: as §1
# [3] = system: Mycobacterium tuberculosis; test: Antibacterial activity against Mycobacterium tuberculosis containing PZase Gly(132)>Ala mutant assessed as at 100 mg/liter; outline: as §1
# [4] = system: Mycobacterium tuberculosis; test: Antibacterial activity against Mycobacterium tuberculosis containing pncA gene with C insertion between nucleotide -3 and -2 assessed as at 100 mg/liter; outline: as §1
# [5] = system: Mycobacterium tuberculosis; test: Antibacterial activity against Mycobacterium tuberculosis containing PZase Arg(123)>Pro mutant assessed as at 100 mg/liter; outline: as §1
# [6] = system: Mycobacterium tuberculosis; test: Antibacterial activity against Mycobacterium tuberculosis containing pncA gene with C(174)>G mutation assessed as at 100 mg/liter; outline: as §1
# [7] = system: Mycobacterium tuberculosis; test: Antibacterial activity against Mycobacterium tuberculosis containing PZase with In-frame insertion between amino acids 148 and 149 assessed as at 100 mg/liter; outline: as §1
# [8] = system: Mycobacterium tuberculosis; test: Antibacterial activity against Mycobacterium tuberculosis containing PZase Pro(54)>Leu mutant assessed as at 100 mg/liter; outline: as §1
# [9] = system: Mycobacterium tuberculosis; test: Antibacterial activity against Mycobacterium tuberculosis containing pncA gene with GG insertion between nt 391 and 392 assessed as at 100 mg/liter; outline: as §1
# [10] = system: Mycobacterium tuberculosis; test: Antibacterial activity against Mycobacterium tuberculosis containing PZase Thr(47)>Ala mutant assessed as at 100 mg/liter; outline: as §1
# [11] = system: Mycobacterium tuberculosis; test: Antibacterial activity against Mycobacterium tuberculosis containing PZase Ser(65)>Ser frameshift mutant assessed as at 100 mg/liter; outline: as §1
# [12] = system: Mycobacterium tuberculosis; test: Antibacterial activity against Mycobacterium tuberculosis containing PZase Val(125)>Asp mutant assessed as at 100 mg/liter; outline: as §1
# [13] = system: Mycobacterium tuberculosis; test: Antibacterial activity against Mycobacterium tuberculosis containing PZase Phe(58)>Leu mutant assessed as at 100 mg/liter; outline: as §1
# [14] = system: Mycobacterium tuberculosis; test: Antibacterial activity against Mycobacterium tuberculosis containing PZase Ile(6)>Thr mutant assessed as at 100 mg/liter; outline: as §1
# [15] = system: Mycobacterium tuberculosis; test: Antibacterial activity against Mycobacterium tuberculosis containing PZase Trp(68)>Arg mutant assessed as at 100 mg/liter; outline: as §1
# [16] = system: Mycobacterium tuberculosis; test: Antibacterial activity against Mycobacterium tuberculosis containing PZase Val(155)>Gly mutant assessed as at 100 mg/liter; outline: as §1
# [17] = system: Mycobacterium tuberculosis; test: Antibacterial activity against Mycobacterium tuberculosis containing pncA gene with A(-11)>G mutation assessed as at 100 mg/liter; outline: as §1
# [18] = system: Mycobacterium tuberculosis; test: Antibacterial activity against Mycobacterium tuberculosis containing PZase Ser(67)>Pro mutant assessed as at 100 mg/liter; outline: as §1
# [19] = system: Mycobacterium tuberculosis; test: Antibacterial activity against Mycobacterium tuberculosis containing PZase Val(125)>Phe mutant assessed as at 100 mg/liter; outline: as §1
# [20] = system: Mycobacterium tuberculosis; test: Antibacterial activity against Mycobacterium tuberculosis containing PZase Gly(132)>Ser mutant assessed as at 100 mg/liter; outline: as §1
# [21] = system: Mycobacterium tuberculosis; test: Antibacterial activity against Mycobacterium tuberculosis containing PZase Thr(142)>Lys mutant assessed as at 100 mg/liter; outline: as §1
# [22] = system: Mycobacterium tuberculosis; test: Antibacterial activity against Mycobacterium tuberculosis containing PZase Tyr(103)>His mutant assessed as at 100 mg/liter; outline: as §1
# [23] = system: Mycobacterium tuberculosis; test: Antibacterial activity against Mycobacterium tuberculosis containing PZase Met(175)>Thr mutant assessed as at 100 mg/liter; outline: as §1
# [24] = system: Mycobacterium tuberculosis; test: Antibacterial activity against Mycobacterium tuberculosis containing pncA gene with G insertion between nucleotide -33 and -32 assessed as at 100 mg/liter; outline: as §1
# [25] = system: Mycobacterium tuberculosis; test: Antibacterial activity against Mycobacterium tuberculosis containing PZase His(51)>Gln mutant assessed as at 100 mg/liter; outline: as §1
# [26] = system: Mycobacterium tuberculosis; test: Antibacterial activity against Mycobacterium tuberculosis containing PZase Ile(90)>Ser mutant assessed as at 100 mg/liter; outline: as §1
# [27] = system: Mycobacterium tuberculosis; test: Antibacterial activity against Mycobacterium tuberculosis containing PZase Cys(138)>Tyr mutant assessed as at 100 mg/liter; outline: as §1
# [28] = system: Mycobacterium tuberculosis; test: Antibacterial activity against Mycobacterium tuberculosis containing PZase Pro(54)>Ser mutant assessed as at 100 mg/liter; outline: as §1
smiles,measurement,setting,value
NC(=O)c1cnccn1,Activity,[1],inactive
same,Activity,[2],Active
same,Activity,[3],inactive
same,Activity,[4],Active
same,Activity,[5],inactive
same,Activity,[6],inactive
same,Activity,[7],inactive
same,Activity,[8],inactive
same,Activity,[9],inactive
same,Activity,[10],inactive
same,Activity,[11],inactive
same,Activity,[12],inactive
same,Activity,[13],inactive
same,Activity,[14],inactive
same,Activity,[15],inactive
same,Activity,[16],inactive
same,Activity,[17],inactive
same,Activity,[18],inactive
same,Activity,[19],inactive
same,Activity,[20],inactive
same,Activity,[21],inactive
same,Activity,[22],inactive
same,Activity,[23],inactive
same,Activity,[24],Active
same,Activity,[25],inactive
same,Activity,[26],inactive
same,Activity,[27],inactive
same,Activity,[28],inactive
